Assay results published in ChEMBL document CHEMBL3259611, “Suppression of inflammatory responses by handelin, a guaianolide dimer from Chrysanthemum boreale, via downregulation of NF-κB signaling and pro-inflammatory cytokine production” (J Nat Prod, 2014).
Calls of active or inactive are those of the source. The calls are words filed in the database; no cut-off is given here.

Key:
Mus musculus [1] = experiment: Antiinflammatory activity in ICR mouse ear edema model assessed as inhibition of TPA-induced ear edema at 20 mg/kg, po administered 30 mins prior to TPA challenge measured after 4 hrs relative to vehicle-treated control; format: functional
Outline: (§1)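 ICR mice (male, 18−20 g, 5 weeks old) dosed orally 30 min before TPA (1.0 μg in 20 μL acetone) was applied to inner and outer surfaces of the right ear. Killed by cervical dislocation after 4 h. Edema taken as the weight of a 5 mm punch biopsy of the right ear over the left. Ear homogenates were Western blotted for iNOS, COX-2 and IL-1β.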

RAW264.7 [2] = experiment: Antiinflammatory activity in mouse RAW264.7 cells assessed as inhibition of LPS-induced iNOS mRNA expression at 40 uM after 5 hrs by RT-PCR analysis relative to control; format: functional
Outline: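 RAW 264.7 cells exposed to 1 μg/mL LPS with or without compound for 5 h. Total RNA was analysed by RT-PCR: 25−30 cycles with annealing at 55 °C. Products were separated on 2% agarose gel with SYBR-Safe staining. Experiments in triplicate.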

RAW264.7 [3] = experiment: Antiinflammatory activity in mouse RAW264.7 cells assessed as inhibition LPS-induced IL-1beta mRNA expression at 40 uM after 4 hrs by RT-PCR analysis relative to control; format: functional
Outline: (§2)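 RAW 264.7 cells stimulated with LPS (1 μg/mL) with or without compound for 4 h. Total RNA was isolated and cytokine mRNA was analysed by RT-PCR: 94 °C 4 min, then 25−30 cycles of 94/55/72 °C for 30 s each, then 72 °C 5 min. Products were run on 2% agarose and stained with SYBR-Safe. Triplicate, representative of three experiments.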

RAW264.7 [4] = experiment: Antiinflammatory activity in mouse RAW264.7 cells assessed as inhibition LPS-induced IL-1beta protein expression at 20 uM after 4 hrs by Western blotting analysis; format: functional
Outline: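 RAW 264.7 cells stimulated with LPS (1 μg/mL) with or without compound for 4 h. Lysates were resolved by 6−15% SDS-PAGE and blotted to PVDF. Blocked in 5% milk/PBST, primary antibody overnight at 4 °C, secondary antibody 2 h, detected by ECL. Triplicate, representative of three experiments.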

RAW264.7 [5] = experiment: Antiinflammatory activity in mouse RAW264.7 cells assessed as inhibition LPS-induced IL-1beta mRNA expression at 10 uM after 4 hrs by RT-PCR analysis relative to control; format: functional; outline: as §2
RAW264.7 [6] = experiment: Inhibition of LPS-induced NF-kappaB transcriptional activity in mouse RAW264.7 cells treated 2 hrs prior to LPS challenge measured after 16 hrs by SEAP reporter gene assay relative to control; format: cell-based
Outline: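 NF-κB SEAP reporter assay in RAW 264.7 cells: 2 h compound pretreatment, then LPS for 16 h. Supernatants heated 65 °C for 5 min, then reacted with 2 M diethanolamine, 1 mM MgCl2 and 500 μM MUP for 1 h at 37 °C in the dark. Fluorescence read at ex 360/em 449 nm and normalized to protein. Expressed relative to vehicle control without LPS; triplicates.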

RAW264.7 [7] = experiment: Antiinflammatory activity in mouse RAW264.7 cells assessed as inhibition of LPS-induced COX2 protein expression at 20 uM after 16 hrs by Western blotting analysis relative to control; format: functional
Outline: (§3)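 RAW 264.7 cells given LPS (1 μg/mL) with or without compound for 16 h. Cell lysates were Western blotted for iNOS and COX-2 (6−15% SDS-PAGE, PVDF, ECL detection). Performed in triplicate.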

RAW264.7 [8] = experiment: Antiinflammatory activity in mouse RAW264.7 cells assessed as inhibition of LPS-induced COX2 protein expression at 10 uM after 16 hrs by Western blotting analysis relative to control; format: functional; outline: as §3
[9] = target: Transcription factor p65 (Mus musculus) (UniProt Q04207); experiment: Inhibition of LPS-induced NF-kappaB p65 binding to DNA in mouse RAW264.7 cells at 10 to 40 uM after 1.5 hrs by spectrophotometry; format: cell-based
Transcription factor p65 (Mus musculus), sequence (Q04207 whole entry): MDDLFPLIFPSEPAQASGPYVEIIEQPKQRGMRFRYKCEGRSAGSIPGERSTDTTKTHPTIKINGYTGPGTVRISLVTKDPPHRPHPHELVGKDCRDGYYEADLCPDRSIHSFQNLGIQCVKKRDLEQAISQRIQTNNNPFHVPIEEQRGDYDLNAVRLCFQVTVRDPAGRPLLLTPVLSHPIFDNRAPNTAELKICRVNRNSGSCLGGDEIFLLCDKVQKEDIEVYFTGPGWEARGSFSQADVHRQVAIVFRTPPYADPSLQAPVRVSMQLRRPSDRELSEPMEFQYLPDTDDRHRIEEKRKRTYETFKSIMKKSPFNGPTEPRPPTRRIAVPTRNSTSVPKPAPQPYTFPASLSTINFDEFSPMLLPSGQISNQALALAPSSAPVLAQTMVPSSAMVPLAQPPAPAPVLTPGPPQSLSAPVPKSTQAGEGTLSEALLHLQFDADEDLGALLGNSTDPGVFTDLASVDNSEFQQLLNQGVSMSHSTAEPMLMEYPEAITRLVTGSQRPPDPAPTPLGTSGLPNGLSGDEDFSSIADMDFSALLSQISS

RAW264.7 [10] = experiment: Antiinflammatory activity in mouse RAW264.7 cells assessed as inhibition LPS-induced TNF-alpha protein expression at 40 uM after 4 hrs by Western blotting analysis relative to control; format: functional
Rattus norvegicus [11] = experiment: Antiinflammatory activity in rat paw edema model assessed as inhibition of carrageenan-induced iNOS protein expression in paw tissue at 20 mg/kg, po administered 30 mins prior to carrageenan challenge measured after 6 hrs by Western blotting analysis relative to vehicle-treated control; format: functional, organism-based; parameters: dose 20 mg/kg
Outline: (§4)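 SD rats received compound orally in 0.5% CMC-Na 30 min before subplantar injection of 0.1 mL 1% carrageenan in saline. Paws were removed at 6 h, homogenized, and iNOS, COX-2 and IL-1β were assessed by Western blot. Triplicate, representative of three experiments.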

Mus musculus [12] = experiment: Antiinflammatory activity in ICR mouse ear edema model assessed as inhibition of TPA-induced ear edema at 10 mg/kg, po administered 30 mins prior to TPA challenge measured after 4 hrs relative to vehicle-treated control; format: functional; outline: as §1
[13] = target: Transcription factor p65 (Mus musculus) (UniProt Q04207); experiment: Inhibition of LPS-induced NFkappaB P65 protein nuclear translocation in mouse RAW264.7 cells at 20 uM after 30 mins by Western blotting analysis relative to control; format: cell-based
Outline: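 Macrophages were exposed to compound for 30 min before LPS stimulation, with proteins extracted 30 min later. Nuclear extracts were prepared in Tris/KCl/NP-40 lysis buffer, then 420 mM NaCl buffer, and the cytosolic fraction was kept for IκB-α. Western blot on PVDF with ECL detection. Tests in triplicate; representative of three separate experiments.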

Rattus norvegicus [14] = experiment: Antiinflammatory activity in rat paw edema model assessed as inhibition of carrageenan-induced COX2 protein expression in paw tissue at 20 mg/kg, po administered 30 mins prior to carrageenan challenge measured after 6 hrs by Western blotting analysis relative to vehicle-treated control; format: functional, organism-based; parameters: dose 20 mg/kg; outline: as §4
JNK1/JNK2 (Mus musculus) = JNK1/JNK2 (Mus musculus) (UniProt Q91Y86+Q9WTU6); experiment: Inhibition LPS-induced JNK1/2 phosphorylation at Thr183/[…] in mouse RAW264.7 cells at 40 uM administered 30 mins prior to LPS challenge measured after 30 mins by Western blotting analysis; format: cell-based
JNK1/JNK2 (Mus musculus), sequence (Q91Y86 whole entry, looked up): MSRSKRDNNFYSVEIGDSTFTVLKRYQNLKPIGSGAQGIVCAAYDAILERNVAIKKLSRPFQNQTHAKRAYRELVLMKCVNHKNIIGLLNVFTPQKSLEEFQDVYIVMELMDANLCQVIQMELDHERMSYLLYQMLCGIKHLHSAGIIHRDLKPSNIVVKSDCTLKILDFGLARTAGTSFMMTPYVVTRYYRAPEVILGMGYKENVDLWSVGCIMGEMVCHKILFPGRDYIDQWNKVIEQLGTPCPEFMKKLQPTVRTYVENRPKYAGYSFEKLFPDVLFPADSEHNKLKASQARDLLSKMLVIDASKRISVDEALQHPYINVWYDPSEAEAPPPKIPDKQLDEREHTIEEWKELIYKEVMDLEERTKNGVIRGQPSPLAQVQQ
JNK1/JNK2 (Mus musculus), sequence (Q9WTU6 whole entry, looked up): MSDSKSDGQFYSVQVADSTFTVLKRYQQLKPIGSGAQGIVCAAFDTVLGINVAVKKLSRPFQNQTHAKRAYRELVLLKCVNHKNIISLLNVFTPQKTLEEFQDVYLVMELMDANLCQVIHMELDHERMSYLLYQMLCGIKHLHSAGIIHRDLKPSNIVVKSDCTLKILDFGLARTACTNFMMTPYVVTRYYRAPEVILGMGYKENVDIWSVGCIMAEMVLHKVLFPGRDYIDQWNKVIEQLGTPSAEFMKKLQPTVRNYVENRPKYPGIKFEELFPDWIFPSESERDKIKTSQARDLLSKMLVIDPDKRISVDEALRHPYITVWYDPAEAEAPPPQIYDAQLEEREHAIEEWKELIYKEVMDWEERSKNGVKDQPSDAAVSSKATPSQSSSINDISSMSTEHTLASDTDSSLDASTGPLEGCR
Outline: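 RAW 264.7 cells pretreated with compound for 30 min, then stimulated with LPS for an additional 30 min. Lysates resolved by 6−15% SDS-PAGE and blotted to PVDF. Primary antibodies were applied overnight at 4 °C and secondary antibodies for 2 h at room temperature. Detection by ECL. Tests in triplicate; blots representative of three separate experiments.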

Mus musculus [15] = experiment: Antiinflammatory activity in ICR mouse ear edema model assessed as inhibition of TPA-induced COX2 protein expression in ear tissue at 10 to 20 mg/kg, po administered 30 mins prior to TPA challenge measured after 4 hrs by Western blotting analysis relative to vehicle-treated control; format: functional, organism-based; outline: as §1

C=C1C(=O)O[C@@H]2[C@@H]3[C@@]4(C=C[C@@]3(C)[C@]3(C4)C(=O)O[C@@H]4[C@H]5C(C)=CC[C@H]5[C@](C)(O)C[C@H](OC(C)=O)[C@H]43)[C@](C)(O)CC[C@@H]12
inhibition in vivo at 20 mg/kg (Mus musculus [1]): 56%
fold change (FC) (RAW264.7 [2]): 0.58
fold change (FC) (RAW264.7 [3]): 0.21
fold change (FC) (RAW264.7 [4]): 0.67
fold change (FC) (RAW264.7 [5]): 0.26
inhibition (RAW264.7 [5]): Active
inhibition (RAW264.7 [6]): Active
fold change (FC) (RAW264.7 [7]): 0.2
fold change (FC) (RAW264.7 [8]): 0.52
inhibition [9]: Active
fold change (FC) (RAW264.7 [10]): 0.56
inhibition (Rattus norvegicus [11]): Active
inhibition in vivo at 10 mg/kg (Mus musculus [12]): 43%
fold change (FC) [13]: 0.63
inhibition (Rattus norvegicus [14]): Active
fold change (FC) (JNK1/JNK2 (Mus musculus)): 0.24
inhibition (Mus musculus [15]): Active
